Measurements published in the M2OR odorant receptor database.

Columns and labels:
Details in all cases: stereoisomer not certain
OR13A1 (Homo sapiens) = OR13A1 (Homo sapiens) (UniProt Q8NGR1)
How it was run: (§1)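 Each receptor–molecule pair is labelled responsive or non-responsive (inactive) according to whether the original authors judged the measured signal statistically different from baseline. The data were taken from the main text and supplementary material of published papers and checked for typos and inconsistencies. Assay methods differed by source, with transient luciferase assays in mammalian cell lines being common.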

OR13C2 (Homo sapiens) = OR13C2 (Homo sapiens) (UniProt Q8NGS9)
How it was run: as §1

OR13C3 (Homo sapiens) = OR13C3 (Homo sapiens) (UniProt Q8NGS6)
How it was run: as §1

OR13C4 (Homo sapiens) = OR13C4 (Homo sapiens) (UniProt Q8NGS5)
How it was run: as §1

OR13C5 (Homo sapiens) = OR13C5 (Homo sapiens) (UniProt Q8NGS8)
How it was run: as §1

OR13C7 (Homo sapiens) = OR13C7 (Homo sapiens) (UniProt P0DN81)
How it was run: as §1

OR13C8 (Homo sapiens) = OR13C8 (Homo sapiens) (UniProt Q8NGS7)
How it was run: as §1

OR13C9 (Homo sapiens) = OR13C9 (Homo sapiens) (UniProt Q8NGT0)
How it was run: as §1

OR13D1 (Homo sapiens) = OR13D1 (Homo sapiens) (UniProt Q8NGV5)
How it was run: as §1

OR13F1 (Homo sapiens) = OR13F1 (Homo sapiens) (UniProt Q8NGS4)
How it was run: as §1

Measured: odorant receptor agonist call;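 note: active if original authors judged signal statistically different from baseline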

OR13C4 (Homo sapiens), sequence (Q8NGS5 whole entry): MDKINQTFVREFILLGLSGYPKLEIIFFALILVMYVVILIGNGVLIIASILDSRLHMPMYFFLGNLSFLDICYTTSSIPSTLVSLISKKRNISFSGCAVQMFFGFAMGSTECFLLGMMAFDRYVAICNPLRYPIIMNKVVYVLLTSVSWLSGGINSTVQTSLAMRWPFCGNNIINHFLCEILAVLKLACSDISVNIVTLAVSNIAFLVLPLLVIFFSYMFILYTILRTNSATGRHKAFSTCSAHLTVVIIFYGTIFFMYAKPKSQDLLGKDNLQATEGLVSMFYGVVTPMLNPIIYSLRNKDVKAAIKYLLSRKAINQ
OR13C3 (Homo sapiens), sequence (Q8NGS6 whole entry): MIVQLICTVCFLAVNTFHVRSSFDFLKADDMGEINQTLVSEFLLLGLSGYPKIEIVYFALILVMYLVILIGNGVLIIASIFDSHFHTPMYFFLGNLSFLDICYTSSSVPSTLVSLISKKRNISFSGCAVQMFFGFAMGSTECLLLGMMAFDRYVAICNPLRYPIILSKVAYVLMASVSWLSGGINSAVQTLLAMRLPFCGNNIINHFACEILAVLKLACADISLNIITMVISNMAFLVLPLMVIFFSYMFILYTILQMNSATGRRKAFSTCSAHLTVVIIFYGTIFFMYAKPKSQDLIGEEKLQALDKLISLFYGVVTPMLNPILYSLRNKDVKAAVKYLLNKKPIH
OR13A1 (Homo sapiens), sequence (Q8NGR1 whole entry): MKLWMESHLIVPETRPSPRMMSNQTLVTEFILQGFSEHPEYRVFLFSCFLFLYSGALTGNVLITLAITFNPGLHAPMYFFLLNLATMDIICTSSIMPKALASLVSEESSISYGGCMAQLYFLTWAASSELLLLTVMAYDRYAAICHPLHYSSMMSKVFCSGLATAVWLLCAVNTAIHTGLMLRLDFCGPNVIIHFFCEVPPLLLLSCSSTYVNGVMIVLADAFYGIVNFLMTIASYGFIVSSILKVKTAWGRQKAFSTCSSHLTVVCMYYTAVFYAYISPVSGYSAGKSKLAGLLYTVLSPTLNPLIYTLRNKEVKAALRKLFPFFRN
OR13C5 (Homo sapiens), sequence (Q8NGS8 whole entry): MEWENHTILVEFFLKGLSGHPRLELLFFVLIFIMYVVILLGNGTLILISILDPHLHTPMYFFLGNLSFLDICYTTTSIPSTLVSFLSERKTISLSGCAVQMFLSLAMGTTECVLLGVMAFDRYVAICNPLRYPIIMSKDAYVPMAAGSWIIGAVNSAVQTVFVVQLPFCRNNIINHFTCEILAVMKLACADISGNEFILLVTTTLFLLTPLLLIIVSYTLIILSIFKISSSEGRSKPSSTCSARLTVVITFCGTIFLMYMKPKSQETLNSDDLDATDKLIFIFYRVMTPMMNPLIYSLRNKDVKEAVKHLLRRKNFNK
OR13D1 (Homo sapiens), sequence (Q8NGV5 whole entry): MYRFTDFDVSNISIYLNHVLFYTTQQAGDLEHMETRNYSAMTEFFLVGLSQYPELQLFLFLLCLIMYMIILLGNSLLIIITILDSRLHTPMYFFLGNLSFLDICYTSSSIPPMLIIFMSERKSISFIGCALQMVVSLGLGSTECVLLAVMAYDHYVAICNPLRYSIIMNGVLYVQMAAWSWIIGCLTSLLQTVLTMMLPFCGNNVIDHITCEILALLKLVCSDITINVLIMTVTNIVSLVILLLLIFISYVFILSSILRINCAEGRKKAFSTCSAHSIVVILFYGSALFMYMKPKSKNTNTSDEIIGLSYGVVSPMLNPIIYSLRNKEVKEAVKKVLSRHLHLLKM
OR13C9 (Homo sapiens), sequence (Q8NGT0 whole entry): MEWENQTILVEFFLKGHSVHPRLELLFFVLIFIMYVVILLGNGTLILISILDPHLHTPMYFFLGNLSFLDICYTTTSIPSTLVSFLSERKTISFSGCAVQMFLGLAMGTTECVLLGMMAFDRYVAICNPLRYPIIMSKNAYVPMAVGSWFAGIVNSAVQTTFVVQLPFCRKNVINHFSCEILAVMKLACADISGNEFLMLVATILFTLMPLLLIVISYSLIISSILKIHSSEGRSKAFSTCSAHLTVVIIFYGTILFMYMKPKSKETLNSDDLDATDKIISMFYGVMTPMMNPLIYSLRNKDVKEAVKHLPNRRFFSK
OR13F1 (Homo sapiens), sequence (Q8NGS4 whole entry): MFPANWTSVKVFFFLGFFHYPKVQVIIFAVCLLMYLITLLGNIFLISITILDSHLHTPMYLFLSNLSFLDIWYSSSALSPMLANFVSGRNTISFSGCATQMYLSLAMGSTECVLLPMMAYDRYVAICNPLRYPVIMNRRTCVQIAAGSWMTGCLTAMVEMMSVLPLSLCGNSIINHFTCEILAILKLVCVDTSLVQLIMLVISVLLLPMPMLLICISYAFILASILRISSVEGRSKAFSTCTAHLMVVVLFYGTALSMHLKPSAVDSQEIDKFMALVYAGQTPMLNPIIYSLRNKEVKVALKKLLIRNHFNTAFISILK
OR13C8 (Homo sapiens), sequence (Q8NGS7 whole entry): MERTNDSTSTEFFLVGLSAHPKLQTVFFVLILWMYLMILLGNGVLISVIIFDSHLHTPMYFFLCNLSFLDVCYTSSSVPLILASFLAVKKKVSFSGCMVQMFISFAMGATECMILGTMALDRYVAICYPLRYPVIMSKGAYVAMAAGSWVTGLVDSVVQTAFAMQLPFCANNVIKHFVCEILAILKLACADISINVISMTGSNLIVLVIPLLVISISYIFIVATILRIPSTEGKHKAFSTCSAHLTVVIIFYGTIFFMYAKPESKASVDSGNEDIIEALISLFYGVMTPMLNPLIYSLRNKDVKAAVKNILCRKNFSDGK
OR13C2 (Homo sapiens), sequence (Q8NGS9 whole entry): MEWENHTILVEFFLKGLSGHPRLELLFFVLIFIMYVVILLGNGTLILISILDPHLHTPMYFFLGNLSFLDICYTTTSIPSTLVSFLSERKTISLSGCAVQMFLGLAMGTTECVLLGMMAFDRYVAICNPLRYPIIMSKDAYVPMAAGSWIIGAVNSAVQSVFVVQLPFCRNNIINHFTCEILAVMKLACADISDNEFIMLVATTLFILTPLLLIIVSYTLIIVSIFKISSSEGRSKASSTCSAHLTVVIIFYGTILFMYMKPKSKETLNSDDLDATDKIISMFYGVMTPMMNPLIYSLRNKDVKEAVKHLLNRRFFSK
OR13C7 (Homo sapiens), sequence (P0DN81 whole entry): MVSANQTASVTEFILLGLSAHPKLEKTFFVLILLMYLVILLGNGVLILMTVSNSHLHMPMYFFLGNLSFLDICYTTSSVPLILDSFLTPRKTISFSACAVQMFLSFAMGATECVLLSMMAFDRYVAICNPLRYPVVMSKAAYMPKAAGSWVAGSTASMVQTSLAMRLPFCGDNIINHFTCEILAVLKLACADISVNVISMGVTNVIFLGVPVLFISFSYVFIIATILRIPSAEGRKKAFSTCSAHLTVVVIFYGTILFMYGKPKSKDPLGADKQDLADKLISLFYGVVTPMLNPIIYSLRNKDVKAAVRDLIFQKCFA

Cc1c([N+](=O)[O-])c(C)c([N+](=O)[O-])c(C(C)(C)C)c1[N+](=O)[O-]
inactive: all assays above

C=CCOC(=O)Cc1ccccc1
not listed: OR13C7 (Homo sapiens)
inactive: all other assays above
